Experimental data from different studies.
Compare with care: the assays were run in different laboratories.
Target: Serine/threonine-protein kinase DCLK2 (DCLK2, Homo sapiens, UniProt Q8N568)
One construct used (Q8N568 1-766): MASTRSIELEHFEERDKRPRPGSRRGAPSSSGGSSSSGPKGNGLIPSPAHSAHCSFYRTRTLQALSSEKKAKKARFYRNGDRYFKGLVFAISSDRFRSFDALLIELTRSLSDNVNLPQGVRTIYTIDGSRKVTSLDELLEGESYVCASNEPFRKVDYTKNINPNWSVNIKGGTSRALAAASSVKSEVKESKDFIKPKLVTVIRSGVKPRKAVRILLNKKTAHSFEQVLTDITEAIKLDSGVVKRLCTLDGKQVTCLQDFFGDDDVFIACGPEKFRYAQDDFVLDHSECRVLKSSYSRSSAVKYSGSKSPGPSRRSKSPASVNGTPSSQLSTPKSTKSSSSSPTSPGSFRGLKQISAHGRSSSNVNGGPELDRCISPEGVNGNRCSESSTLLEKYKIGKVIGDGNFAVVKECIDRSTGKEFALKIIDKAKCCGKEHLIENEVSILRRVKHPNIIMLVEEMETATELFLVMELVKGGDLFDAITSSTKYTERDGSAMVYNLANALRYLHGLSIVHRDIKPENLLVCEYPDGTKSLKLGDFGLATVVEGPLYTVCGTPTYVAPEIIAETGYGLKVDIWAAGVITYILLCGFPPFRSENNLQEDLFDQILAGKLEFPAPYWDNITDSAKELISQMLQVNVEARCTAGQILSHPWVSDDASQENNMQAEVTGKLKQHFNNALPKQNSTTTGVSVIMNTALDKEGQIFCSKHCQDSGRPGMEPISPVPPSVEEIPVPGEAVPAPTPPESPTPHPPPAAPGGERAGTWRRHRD

CN(C)CC#Cc1ccc(OCCCc2sc(N3CCc4cccc(C(=O)Nc5nc6ccccc6s5)c4C3)nc2C(=O)O)c(F)c1
remaining binding (cell-free assay, competition with immobilised ligand; 1 µM): 100%

CC1CCCN1c1nccc(-c2cnn3ncccc23)n1 (stereo not shown)
remaining binding (binding; 1 µM): 100%

Cc1cc(-n2nc(Cc3cc(F)cc(C(F)(F)F)c3)nc2C)ccc1C(N)=O
remaining binding (cell-free assay, competition with immobilised ligand; 1 µM): 100%

Cc1cnn2ncc(-c3ccnc(N(C)C)n3)c2c1
remaining binding (binding; 1 µM): 100%

COc1cnc(Nc2cccc(S(N)(=O)=O)c2)nc1N1CCN(c2ccccc2)C(=O)C1
remaining binding (binding, competition with immobilised ligand; 1 µM): 100%

O=C(c1ccc(Nc2nccc(-c3cc4ccccc4s3)n2)cc1)N1CCC(N2CCCC2)CC1
remaining binding (binding, competition with immobilised ligand; 1 µM): 97%

C[C@@H](c1ccc(-n2cnc3c(N)ncnc32)cc1)N1CCc2nn(C)c(Cc3ccccc3)c2C1=O
remaining binding (binding, competition with immobilised ligand; 0.1 µM): 100%

F[C@@H]1CCN(c2nccc(-c3cnn4ncccc34)n2)C1
remaining binding (binding; 1 µM): 88%

O=C(NCCCN1CCOCC1)c1ccc(Nc2ncc(Cl)c(-c3ccc(Cl)s3)n2)cc1
remaining binding (binding, competition with immobilised ligand; 1 µM): 78%

COc1ccnn2ncc(-c3ccnc(N(C)C)n3)c12
remaining binding (binding; 1 µM): 100%

CCN1CCN(Cc2ccc(C(=O)Nc3ccc(C)c(Oc4ccc5c(c4)CC(=O)N5)c3)cc2C(F)(F)F)CC1
remaining binding (binding, competition with immobilised ligand; 1 µM): 92%

O=C(NCC1CCOCC1)c1n[nH]cc1NC(=O)c1c(F)cccc1F
remaining binding (binding, competition with immobilised ligand; 1 µM): 100%

C=CC(=O)N1CCC(C(=O)NCC(=O)N2CCN(c3nc(-c4cnc(N)nc4C(F)F)nc(N4CCOCC4)n3)CC2)CC1
remaining binding (binding, competition with immobilised ligand; 1 µM): 98%

NS(=O)(=O)c1cc(NC(=O)C2(c3ccccc3Cl)CC2)ccc1Oc1cccc(Cl)c1
remaining binding (cell-free assay, competition with immobilised ligand; 1 µM): 74%

CNC(=O)[C@@H]1CC[C@@H](n2c(-c3ccc4cnccc4c3)nc3ccc(C(=O)NCc4cccc(C(N)=O)c4)cc32)C1
remaining binding (binding, competition with immobilised ligand; 1 µM): 100%

O=C1NC(c2ccccn2)Sc2ccccc21 (stereo not shown)
remaining binding (cell-free assay, competition with immobilised ligand; 1 µM): 92%

Cc1cnc(Nc2ccc(C(=O)N3CCC(N4CCCC4)CC3)cc2)nc1-c1cc2ccccc2s1
remaining binding (binding, competition with immobilised ligand; 1 µM): 100%

CCOC(=O)c1cc2cc(-c3cc(C(=O)NCc4ccc(C(=O)O)cc4)nn3C)ccc2[nH]1
remaining binding (cell-free assay, competition with immobilised ligand; 0.1 µM): 100%

COc1cc(C(=O)N2CCC(N3CCN(C)CC3)CC2)ccc1Nc1ncc2c(n1)N(C)c1ccccc1C(=O)N2C
remaining binding (binding, competition with immobilised ligand; 10 µM): 0.45%
